Tested on: MS2 coat protein
Experiment: apparent Kd, MS2 coat protein; higher = weaker binding; RNA-MaP array; FMN 200 µM where present
Procedure, shortened: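 Designs were transcribed by stalled E. coli RNA polymerase on Illumina sequencing-chip clusters. They were titrated with SNAP-549-labelled MS2 coat protein from 0.7 or 1.5 nM, doubling to 3 µM, in 100 mM Tris-HCl pH 7.5, 80 mM KCl, 4 mM MgCl2, BSA, DTT, yeast tRNA and Tween-20, without and then with constant ligand. The apparent Kd is the median of filtered per-cluster fits after normalisation of green signal to red-channel RNA signal and control-cluster median Fmax.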

[1] = designed as: ON switch for flavin mononucleotide, no ligand
[2] = ligand present: flavin mononucleotide, designed as: ON switch for flavin mononucleotide
[3] = designed as: OFF switch for flavin mononucleotide, no ligand
[4] = ligand present: flavin mononucleotide, designed as: OFF switch for flavin mononucleotide

Sequence | apparent Kd [1] [nM] | apparent Kd [2] [nM] | apparent Kd [3] [nM] | apparent Kd [4] [nM]
GACUGAUUACAGAAGGUGUUUGACAUGAGGAUCACCCAUGUGUUAUUCAGUUUCAUUGAAUUUAACAAGGAUAUGUAUAUAUCA | 220 | 101 |  | 
AAAAACAUAGGAUAUACAUGAGGAUCACCCAUGUUAAAAUAAAGAAAGGGAGAAAUAAGUAGAAGGAUGAAAAA |  |  | 37.7 | 40.2
CCUCGACAUGAGGAUCACCCAUGUCAGGAUAUUGUGUUUUGGGUUUUUUACCUUUUGGCAAGAAGGGAUGUGUG |  |  | 15.5 | 19.1
AGUAAGAUGCAGAAGGUGUCAGCUAGUGCUACGACAUGAGGAUCACCCAUGUACUAGAAACAGUACAAGGAUAUGCAUCUUACA | 56.8 | 8.32 |  | 
AUUUGACACGUAGGAUAUCGCUCAAAUUUAACACGAGAAGGACGAACAUGAGGAUCACCCAUGUAACAUGGUGUAGUUUAUUUG |  |  | 62.7 | 88.1
UUUAUUUAGGCAGGAUAUACAUGUAUAUAUAUUUCUUUAUAUCUUAUUACAUGAGGAUCACCCAUGUAGAAGGGCCUUCUUAUC |  |  | 30.1 | 34.5
UGGUACUAGGGAGGAUAUGGGAAGUUACAUGAGGAUCACCCAUGUUUAAGAAUGCCGAGAGGCAACUAGAAGGCCCUAGUACCU | 31.6 | 6.24 |  | 
CGGUGUAGAGGAUAUACGUGAAUUUUGUUAUAUGAUAAUUUACAUGAGGAUCACCCAUGUAGAAGGCUAUAGCG |  |  | 17.9 | 18.1
UAAGAGUGAGGAUAUUCGUAGUACACGGAGACGUGUAUUACGGAGAAGGCACAUGAGGAUCACCCAUGUUCCUU |  |  | 15.6 | 48.5
GGAUCGAUGUAGAAGGCUGUCCUAAAAUAGGACAGAGGAUAUACAUGAGGAUCACCCAUGUACUCCUUUAAAACGAUCCAAAUA |  |  | 5.44 | 7.59
CGAUAGGACAGAGGAUAUGCCGAUAGGAUCUACUAUCGAAGAAUCCUCACAUGAGGAUCACCCAUGUAGAAGGCUGUCCUAUCU |  |  | 7.9 | 38.1
UAUGUGUCAGGAUAUUAAUUAUUGGAGAAUGUGACGAUGAUUAAGAAGGGACAUGAGGAUCACCCAUGUUCAUC |  |  | 20.4 | 33.6
GCCAGAGCAGGAUAUUCAAUAUUCCACAUGAGGAUCACCCAUGUCCUGCGAAAGCAGGAGGGAGAAGGGCUCUGGC |  |  | 69.5 | 25.5
UAUAUAUAGGCAGGAUAUACAUGUAUAUAUAAUAUAUUAUAUAAUAUAACAUGAGGAUCACCCAUGUAGAAGGGCCAUAAUAUA |  |  | 58.4 | 83.7
CGCACUAUACAUGAGGAUCACCCAUGUUAACUUUAGCUAUUCAGAAGGCAUAAAUAGAGAUUAAAUGAGGAUAUGAUUAGUGCG | 88.6 | 28.3 |  | 
GCUGCAUGCAGAGGAUAUGACACAUGAGGAUCACCCAUGUAAUAAAUGAGAAUUUCGAAUGUAACUCAGAAGGCUGCAUGCAGC |  |  | 54.2 | 186
GGAGCCGGUACUGAGGAUAUUCAUAUUAAAACAUGAGGAUCACCCAUGUGGGCCAGAAGGCCUUGGGAGAAGGCAGACCAGCUCG | 238 | 22.1 |  | 
AAUAAACUCACAGGAUAUAGCAGAGGUCGCGUGAACUUACAGGCGACGAGGCUAGAAGGGUGACCACAUGAGGAUCACCCAUGU | 858 | 95.8 |  | 
GGAAGACAAAGUCUUCCAUUACGAACAUGAGGAUCACCCAUGUAGGAUAUGCUACUCAAAGAGUAGCAGAAGGACAUGUGUCUU |  |  | 27.4 | 120
AGGAAGUGCCAGAAGGCUCCUGGAAUCCUAGGGAGAGGAUAUGGCACAUGAGGAUCACCCAUGUGGUAGAUCUGUUUCGAAGUG |  |  | 93.4 | 31.1
GCUAGGCAUGUCAGGAUAUGCUGAACCUUGGUUCAGCAGAAGGGACAUGAGGAUCACCCAUGUGCCAACCUAGC |  |  | 57.4 | 613
CUUAUUAAACAAGGAUAUCAUUUGUGUACAAGUUUUACAUGAGGAUCACCCAUGUUAAAUGGUUUUGAGAAGGUGUUUAGAACU | 58.4 | 31.5 |  | 
UCGGCGCGAGGAUAUACGUUUGCUUUUUUGGGUCGUUGCGUACAUGAGGAUCACCCAUGUAGAAGGCGCGCCGC |  |  | 27.4 | 187
CCUACAUAUUUUAAGUAUGAUUAACUAGAAGGUAGAUACAUGAGGAUCACCCAUGUUUAGAGAUCUAAGGAUAUAGUAUGUAGC | 13.3 | 9.45 |  | 

Sequence | apparent Kd [1] [nM] | apparent Kd [2] [nM] | apparent Kd [3] [nM] | apparent Kd [4] [nM]
GGGCCCGGUGUGAGGAUAUGCUCGGGUAAACUCGGGCAGAAGGCACAUGAGGAUCACCCAUGUAAGCCGGGCCC |  |  | 13.8 | 14.6
AGGUACAUCGGAGGAUAUCAUGUAAAUACAUGAGGAUCACCCAUGUCGAUGGAGACAUCGGAGAUUGAGAAGGCCGAUGUACCG | 152 | 8.62 |  | 
UUUUUGUGAGGAUAUGCGUAGUAGAACAAUAGUACUACUACGUAGAAGGCACAUGAGGAUCACCCAUGUUCCUC |  |  | 37.8 | 254
GGCGGUCGGGAGGAUAUUCGGGCUGUUUGGCUUGGAGAAGGCUCGACAUGAGGAUCACCCAUGUUGGUGUUCUU |  |  | 387 | 40.8
GAAAACCAAGGAUAUACAUGAGGAUCACCCAUGUAGGUUGGGACGCCAUAAAGGCGAUGUAGAAGGUGGGAAAA |  |  | 21.9 | 33.6
GCCAACUCGUGAGGAUAUGGCACCUUAUUGGUGCCAGAAGGCAUGUCAAUUGACAUGAGGAUCACCCAUGUAUUAUAGUUGGCA | 563 | 88.2 |  | 
UUGGACGUCGUAGGAUAUGUAGGAUAUUCUUACAUGAGGAUCACCCAUGUUGACAUGGAAGAAGGACAGAAGGACGAUGUCCAU | 56.7 | 7.2 |  | 
AAAUAAGUUGCAGGAUAUUAUUUAUAAUAUAUAUAAGAAGGGCAACAAACCUCACAUGAGGAUCACCCAUGUACCCAUGCAUCU |  |  | 109 | 44.8
CCAGGCGUAUAGGAUAUACGUGUCGAGUUCGCUGUAGAAGGAUACACAUGAGGAUCACCCAUGUUUGCCAGUGG |  |  | 24.5 | 21.2
CAGUAUUGAGGAUAUACAUGAGGAUCACCCAUGUGUUCCAGCUAGGAAACUAGCAAAAGUAGAAGGCAGUACUG |  |  | 21.6 | 186
AAUGUCAGAAAGGAUAUGUAACUUGUAACUGUGACAGAAGGUUCGACAUGAGGAUCACCCAUGUUGAUCCAGGU |  |  | 14.1 | 26.4
UGUCGGAGCAGAGGAUAUUACAUGAGGAUCACCCAUGUAUGAACCAAUAGCUGGAAACAGCCAUGUAAGAAGGCUGCUCCGACA |  |  | 157 | 543
UGGUGCGAGCUAUCGCAUGACUGGGAGGAUAUGACAUGAGGAUCACCCAUGUGGGAUCUAAAUUGUCAGAAGGCUCGAUCUGGG |  |  | 346 | 102
UUGGACGUCGUAGGAUAUGUAGGAUAUUCCUACAUGAGGAUCACCCAUGUUGACAUGGGAGAAGGACAGAAGGACGAUGUCCAU | 52.4 | 176 |  | 
AAAUAGUUAGGAUAUACAUGAGGAUCACCCAUGUGGACUGAUGGCGCUUGAUUCAGUGGUAGAAGGGACUCAAA |  |  | 45.9 | 69.2
CGAAGUCCGUAGAAGGGUGACAUGAGGAUCACCCAUGUGCGAGCCGAGGGAGUCAGCGGCUCGCCACAGGAUAUACGGAUCACG | 17.1 | 61.8 |  | 
UUGGACGUCGUAGGAUAUGUAGGAUAUUCCUACAUGAGGAUCACCCAUGUUGUCAUGGAAGAAGGACAGAAGGACGAUGUCCAU | 328 | 4.9 |  | 
GACUUGUAAGGAUAUCGUGCAAGUUUCAAAAGAGGCUUGUGCGAGAAGGUACAUGAGGAUCACCCAUGUAGGUU |  |  | 27 | 56.6
AGUACUCAAAGAGUACGCGUAAGCACAUGAGGAUCACCCAUGUAGGAUAUGCUACUCAAAGAGUAGUAGAAGGACAUAUUCCUC |  |  | 5.85 | 7.46
AUCGGUCCGUAGAAGGGUGACAUGAGGAUCACCCAUGUGCCGUGGGCAUUUAUGCCUCCACGGCCACAGGAUAUACGGAGUUGA | 54 | 36.8 |  | 
GCAGCACUUUAUUACAUGAGGAUCACCCAUGUCGAUUGUUAUGAGGAUAUGCAUCGGAUGAAGAUGCAGAAGGCAUUGUGCUGC | 7.24 | 6.04 |  | 
GCUAGUCAUGUCAGGAUAUGCUGAACCUUGGUUCAGCAGAAGGGACAUGAGGAUCACCCAUGUGCCUAACUAGC |  |  | 42.1 | 402
GUGCUCGUGUGAGGAUAUGCUUCCGUUUCGGCUGCAGAAGGUACUAUUAUACAUGAGGAUCACCCAUGUCGCUUUUCUCCGGUG | 26.6 | 27.5 |  | 
GUGCCUCAGAACAUGAGGAUCACCCAUGUGCUGCGGGCACCGUAGGAUAUGAUGGUACGCUACCAUCAGAAGGAUGAUGGUACC | 4.83 | 4.92 |  | 
